Laboratory results published in ChEMBL document CHEMBL4513216, “Probing the Open Global Health Chemical Diversity Library for Multistage-Active Starting Points for Next-Generation Antimalarials” (ACS Infect Dis, 2020).

Assay: Toxicity liver stage against HepG2, at 10uM
Type: cell-based
Parameters: test concentration 10 uM, cell line HepG2-A16-CD81EGFP
Conditions: human, HepG2-A16-CD81EGFP cells; read-out: INHIBITION
How it was run: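 Uninfected HepG2-A16-CD81EGFP cells, 3 × 10^3 per well, 1536-well, plated on prespotted compound at 10 μM final, parasite-free screening media added to match infected plates; puromycin 10 μM positive, DMSO 0.5% negative; run in parallel with 48 h PbLuc assay at 37 °C, 5% CO2; viability by CellTiter-Glo luminescence, normalized to controls.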

SMILES	cytotoxicity at 10 µM [%]
CCN(CC)S(=O)(=O)c1cc(Br)ccc1OC	0.58
Cc1ccc(CN2CC[C@H](c3nnc(-c4ccco4)o3)C2)cc1	-2.25
Cc1cccc2c1nc1n2[C@@H](CNC(=O)Cc2ccccc2)COC1	-5.12
COCCN1C[C@H]2CN(C(=O)NC(C)C)CCN2C1=O	2.6
COCC(=O)N1CCN(S(=O)(=O)c2ccccc2)[C@@H](C(=O)OC)C1	1.03
COC(=O)c1cccc2nc([C@H]3CCN(Cc4ccccc4C)C3)oc12	8.36
CSCC(C)(O)CNS(=O)(=O)c1cccc(Cl)c1 (configuration not stated)	-0.396
Cn1nc(CNC(=O)C2CCC2)cc1C1CC1	-4.31
O=C(Cc1ccc(F)cc1)N1C[C@H]2CCN[C@H]2C1	2.26
O=C(CC1CC1)N1CCC2(CC1)CN(CCn1cccn1)C(=O)CO2	1.75
COC[C@H]1CC[C@H]2[C@H](CCN2S(=O)(=O)Cc2ccccc2)O1	8.25
Cc1ncnc2c1CCN(C(=O)c1ccsc1)CC2	-0.443
CCN(CC)CC1CN(Cc2ccco2)Cc2nccn2C1 (configuration not stated)	-139
COCCN(Cc1ccoc1)C(=O)c1ccccc1Cl	9.12
CNC(=O)[C@@]12CCC3(CCN(S(C)(=O)=O)CC3)[C@@H]1CN(S(C)(=O)=O)C2	-16.1
CCn1cc(Br)c(C(=O)NCc2ccc(F)cc2)n1	-3.01
COCCCNC(=O)C(C)n1cc(Br)cn1 (configuration not stated)	12.2
Cc1cc2[nH]c(O)nc2cc1NCc1ccccc1	16
Cc1cc(C(=O)N(C)Cc2cccs2)nc(N2CCCC2)n1	7.85
CC1CCC(NC(=O)c2nn(C)cc2I)CC1 (configuration not stated)	11.8
CCN(CC)C(=O)c1nnn(Cc2ccccc2)c1OC	10.3
CNc1nc(C)c(C(=O)NCC(C)(C)N2CCCCC2)s1	2.79
CC(C)c1[nH]c2ncccc2c1CN1CCN(S(=O)(=O)N(C)C)CC1	3.33

SMILES	cytotoxicity at 10 µM [%]
CN(C)S(=O)(=O)N1CCC(c2ccncc2)CC1	-27.6
c1ccc(N2CCOC(Cc3cccnc3)C2)cc1 (configuration not stated)	-26.3
CCn1cc(NC(=O)N2CCN(CCSc3ccccc3)CC2)cn1	-0.095
CS(=O)(=O)c1ccc(NCc2ccc(F)cc2)cn1	8.08
COc1cccc(C(C)N2CCN(S(=O)(=O)c3ccccc3)CC2)c1 (configuration not stated)	5.11
Cc1ccc(F)cc1C(=O)NCc1ccc(C(=O)O)o1	-10.1
O=C(NCCO)Nc1ccc(Br)c(F)c1	1.92
CC(C)(C)OC(=O)N1CCCCC(NC(=O)CCc2cccnc2)C1 (configuration not stated)	17.5
N#Cc1cc(S(N)(=O)=O)ccc1N1CCN(c2ccccc2)CC1	-3.54
COc1cc(CO)ccc1OCc1nc(C2CC2)no1	6.37
CCCN(Cc1cnn(C)c1)S(=O)(=O)c1ccc(F)c(C#N)c1	6.69
OCc1cccc(CNCc2cccc3c2OCCO3)c1	4.25
CC(O)CN1CCC(CNCc2cn(-c3ccccc3)nn2)CC1 (configuration not stated)	3.31
N#Cc1ccnc(N2CCN(C3CCOC3=O)CC2)c1 (configuration not stated)	-1.98
Cc1cc(C(=O)NCC(O)CN2CCCC2=O)ccc1F (configuration not stated)	5.24
O=C(NC1CCc2cc(Cl)ccc21)C1CCN(C(=O)C2CC2)CC1 (configuration not stated)	-1.43
Cc1nc(CN2CCN(CCCc3nc4ccccc4o3)CC2)no1	9.13
Cc1noc(C(C)N(C)Cc2ccco2)n1 (configuration not stated)	6.6
O=C(NCCc1cccnc1)NC1CCOC2(CCCCC2)C1 (configuration not stated)	-16.3
CC(C)N(CCNC(=O)N1CCCC(N(C)C)C1)C1CC1 (configuration not stated)	-0.211
Cc1ccc(NS(=O)(=O)c2ccc(C#N)cc2)c(CN(C)C)c1	-8.51
COc1ccc(Oc2ccc(CNC(=O)C3CCS(=O)(=O)C3)cn2)cc1 (configuration not stated)	-2.22
CC(C)N(C)S(=O)(=O)N(C)Cc1cnn(Cc2ccccc2)c1	7.01

SMILES	cytotoxicity at 10 µM [%]
CC(=O)NCCC(=O)NCCCOc1c(C)cccc1C	-4.81
CN(C)c1nccc(CNC(=O)NC(C)(C)C)n1	-7.36
CC(=O)Nc1ccc(CN2CCOC2=O)cc1	-6.24
CC(C)c1nnc2n1CCN(c1nn3cc(C(C)(C)C)nc3s1)C2	7.44
Cc1cccc(NCC(=O)Nc2cc(F)ccc2F)c1C(N)=O	7.53
CCN(C(c1cccnc1)c1ccc(F)c(F)c1)S(C)(=O)=O (configuration not stated)	-0.69
Cc1cc(N2CCCC2Cn2nc(C)cc2C)n2ncnc2n1 (configuration not stated)	-2.74
CCS(=O)(=O)N1CCC(CSc2ccccc2)C1 (configuration not stated)	2.42
Cn1nnnc1SCCC(=O)NCC(C)(C)c1ccccc1F	5.68
Cc1cnn(CC2CCCCN2c2ncnc3ccccc23)c1 (configuration not stated)	8.24
N#Cc1cnc(NCc2ccc(C(=O)NC3CC3)cc2)c(Cl)c1	-0.18
Brc1ccc(C2(CNCc3cc[nH]c3)CCOCC2)cc1	9.17
Fc1cccc2[nH]c(CN3CCn4c(nnc4C4CC4)C3)nc12	-5.07
CC(NC(=O)N1CCN(c2cccs2)CC1)c1ccc(C#N)cc1 (configuration not stated)	11.4
O=C(NCC1CCCOC1)c1ccc(-c2cccs2)[nH]c1=O (configuration not stated)	-3.67
CN(CC(C)(C)O)C(=O)Nc1ccc(F)c(-n2cccc2)c1	-9.3
COc1cccc(CN(C)Cc2ccc(C#N)cc2)c1OC	-8.34
CC(=O)N1CCC(C(=O)NCCN2CCCCC2)CC1	-5.04
NS(=O)(=O)CCNC(=O)c1ccc(-c2ccc(F)cc2)cc1F	-3.62
CC(COc1ccc(F)cc1F)NC(=O)NCCN1CCOCC1 (configuration not stated)	-10.9
CN(C)C(=O)N1CCCC2(CCN(c3ccsc3)C2=O)C1 (configuration not stated)	-72.5
Cc1nc(N(C)C)ncc1C(=O)NCCc1csc(-c2cnccn2)n1	-5
COc1cccc(Cn2ncnc2CCSC)c1	-1.22

SMILES	cytotoxicity at 10 µM [%]
Cc1noc(C)c1CCCNC(=O)C1CCN(C(C)C)CC1	-7.01
Cc1cccc(SC2CCN(C(=O)CCNS(C)(=O)=O)CC2)c1	1.2
COc1cc(N2C[C@@H](C)[C@](O)(C3CC3)C2)ncn1	-0.714
CCCN1CCN(C(=O)Nc2ccccc2Cl)[C@H]2CS(=O)(=O)C[C@H]21	1.54
COCCNS(=O)(=O)c1cccc2c1CN(C(=O)c1cnccn1)CC2	-0.432
Cc1noc(-c2ccc(N3CCCC(C(=O)c4nccn4C)C3)nc2)n1 (configuration not stated)	-6.58
COc1ccccc1CNC(=O)CN(C)C(C)c1ccncn1 (configuration not stated)	-4.73
CC(C)(O)CCc1ccc(C(=O)NCC2CCCOC2)cc1 (configuration not stated)	0.445
Cc1nccn1CCN(C)C(=O)c1cn(-c2ccccc2)nn1	-0.651
COc1ccc(N2CCN(C(=O)CCCc3cn[nH]c3)CC2=O)cc1	-9.9
CCC(C)N(Cc1ccncc1)Cc1ccc(-n2cccn2)cc1 (configuration not stated)	-48.3
CCn1cc(CN2CCN(C)C3(CCC(=O)N(CC4CC4)CC3)C2)cn1 (configuration not stated)	-0.764
CC(C)Cn1cncc1CNC1CCSCC1	-4.11
Cc1ccccc1C(C(=O)NCCSC(F)(F)F)N(C)C (configuration not stated)	8.25
O=C(NCc1ccco1)c1cc(N2CC[C@@H](O)C2)ccn1	-2.93
CN(C)C(=O)N1CCN(Cc2ccccc2)[C@@H]2CS(=O)(=O)C[C@@H]21	-12.6
CCn1c(CN2CCCC2)nnc1C1CCN(Cc2ccc(C)o2)CC1	-14.8
CCOCC(O)CN1CCN(C(=O)c2cccc(OC)c2)CC1 (configuration not stated)	-0.874
CC(=O)N1CCCC(C(=O)NCCOc2cc(C)cc(C)c2)C1 (configuration not stated)	-3.43
CC(C)c1nc(CN2CCOC(Cn3cncn3)C2)cs1 (configuration not stated)	-4.39
CCS(=O)(=O)N1CCC(NC(=O)c2ccccc2O)CC1	-7.27
Cc1ccc2oc(C(=O)N3CCCC(n4cccn4)C3)cc2n1 (configuration not stated)	-3.89
CCn1cc(CN2CCCN(C(=O)c3sccc3OC)CC2)cn1	-5.68

SMILES	cytotoxicity at 10 µM [%]
CN1CCOC(CNC(=O)Cc2coc(-c3ccccc3)n2)C1 (configuration not stated)	-25.1
CN(Cc1ccc(N(C)C)cc1)C(=O)NCc1nnc2n1CCC2	-21
Cc1ccc(-c2nc(CN3CCN(C(=O)C4CC4)CC3)cs2)o1	-12.6
CS(=O)(=O)c1ccc(CNc2nccc(C(F)(F)F)n2)cc1	-23.2
Cc1cnc(C(=O)Nc2cc(F)ccc2OCC2CCCO2)cn1 (configuration not stated)	-4.83
O=C(CN1CCCCC1Cn1cncn1)NCc1ccccn1 (configuration not stated)	-4.02
Cc1nc(C)c(C(=O)OCCNc2ncccc2C#N)s1	-7.32
CNC(=O)[C@@H]1CN(C(=O)C2CCC2)C[C@H]1c1ccnc(N2CCCC2)n1	-3.21
COc1cccc(N2C(=O)CC3(CCCNC3)C2=O)c1 (configuration not stated)	1.52
Cc1cccc(CN2C(=O)C[C@H]3[C@@H]2CCN3Cc2ccco2)n1	-1.39
O=C(NCc1ccco1)[C@@]12CCO[C@@H]1CCN(Cc1ccccn1)C2	0.109
Oc1cc(C2CCNCC2)nc(-c2ccsc2)n1	4.06
Cc1cc(CN2CC[C@H]3C(=O)N(c4ccccc4)CCO[C@H]3C2)no1	-5.59
Cc1ccoc1C(=O)N1C[C@@H]2COC[C@]2(COCc2cccnc2)C1	5.95
COCCN1CC[C@@H](OC)[C@@H]1Cc1ccccc1	4.9
CCS(=O)(=O)N1CC[C@@H]2[C@H](CC1)N(CC(C)C)CCS2(=O)=O	8.4
CS(=O)(=O)N[C@@H]1CCO[C@]2(CCN(CC3CCOCC3)C2)C1	-132
COc1ccc(C[C@H]2CNCC[C@@H]2OC)cc1	3.11
c1cnc(N2CCOCC3(CN(Cc4nccs4)CCO3)C2)nc1 (configuration not stated)	1.5
CC(=O)c1cc(CN2C[C@@H]3CC[C@H]2CN(Cc2c(C)noc2C)C3)cs1	-1.43
